Results from ChEMBL document CHEMBL1671748, “Subinhibitory concentrations of protein synthesis-inhibiting antibiotics promote increased expression of the agr virulence regulator and production of phenol-soluble modulin cytolysins in community-associated methicillin-resistant Staphylococcus aureus” (2010).
In brackets after ≈: the same amount, converted by molar mass. Activity calls are given as the source filed them. The calls are words filed in the database; no cut-off is given here.

Columns and labels:
[1] = target: T1, Accessory gene regulator protein A (Staphylococcus aureus) (UniProt P0A0I7); test: Activity of Quorum sensing agr in community-associated methicillin-resistant Staphylococcus aureus USA300 assessed as PSMalpha expression after 8 hrs by qRT-PCR
T1 sequence (whole entry): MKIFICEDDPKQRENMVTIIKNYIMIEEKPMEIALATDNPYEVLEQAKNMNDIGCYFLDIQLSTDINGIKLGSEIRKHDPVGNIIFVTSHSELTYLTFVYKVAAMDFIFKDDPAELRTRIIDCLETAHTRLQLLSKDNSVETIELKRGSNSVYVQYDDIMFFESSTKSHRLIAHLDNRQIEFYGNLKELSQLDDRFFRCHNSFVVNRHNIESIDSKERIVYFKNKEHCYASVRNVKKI
How it was run: (§1)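 LAC (USA300) was grown 8 h in shaken 125-ml flasks with antibiotic at a subinhibitory concentration. psmα and psmβ transcripts were quantified by qRT-PCR, with gyrB transcript as control, in parallel with RNAIII as the agr read-out. Run in triplicate; means ± SD.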

[2] = target: T1, Accessory gene regulator protein A (Staphylococcus aureus); test: Activity of Quorum sensing agr in community-associated methicillin-resistant Staphylococcus aureus USA300 assessed as PSMbeta expression after 8 hrs by qRT-PCR; how it was run: as §1
Staphylococcus aureus [3] = test: Antimicrobial activity against community-associated methicillin-resistant Staphylococcus aureus USA300; format: functional
Staphylococcus aureus [4] = test: Antimicrobial activity against community-associated methicillin-resistant Staphylococcus aureus Sanger 252; format: functional
Staphylococcus aureus [5] = test: Increase in PSMalpha levels in Staphylococcus aureus USA300 at subinhibitory concentrations after 24 hrs by RP-HPLC/ESI- MS; format: functional, organism-based
How it was run: (§2)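 Antibiotic was added at inoculation (1:100 from preculture) into tryptic soy broth, with an antibiotic-free control, and shaken at 200 rpm for 24 h. Sub-inhibitory levels started at 1/10 of published MICs and were adjusted to give minimal growth effect, with growth tracked by OD600. PSMs in culture filtrates were quantified in triplicate by RP-HPLC/ESI-MS and reported as mean ± SD.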

Staphylococcus aureus [6] = test: Decrease in delta toxin levels in Staphylococcus aureus Sanger 252 at subinhibitory concentrations after 24 hrs by RP-HPLC/ESI- MS; format: functional, organism-based
How it was run: (§3)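 Antibiotic at a subinhibitory concentration was added at inoculation (1:100 from precultures) into 1 ml tryptic soy broth and shaken 24 h at 200 rpm. Peptides in culture filtrates were quantified by RP-HPLC/ESI-MS in triplicate. Each concentration started at 1/10 of the published MIC and was adjusted to give minimal growth effect, judged by OD600.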

Staphylococcus aureus [7] = test: Decrease in delta toxin levels in Staphylococcus aureus USA300 at subinhibitory concentrations after 24 hrs by RP-HPLC/ESI- MS; format: functional, organism-based; how it was run: as §3
Staphylococcus aureus [8] = test: Decrease in PSMbeta1 levels in Staphylococcus aureus Sanger 252 at subinhibitory concentrations after 24 hrs by RP-HPLC/ESI- MS; format: functional, organism-based; how it was run: as §2
Staphylococcus aureus [9] = test: Decrease in PSMbeta1 levels in Staphylococcus aureus USA300 at subinhibitory concentration after 24 hrs by RP-HPLC/ESI-MS; format: functional, organism-based; how it was run: as §2
Staphylococcus aureus [10] = test: Decrease in PSMalpha levels in Staphylococcus aureus USA300 at subinhibitory concentration after 24 hrs by RP-HPLC/ESI-MS; format: functional, organism-based; how it was run: as §3
Staphylococcus aureus [11] = test: Decrease in PSMalpha levels in Staphylococcus aureus Sanger 252 at subinhibitory concentrations after 24 hrs by RP-HPLC/ESI- MS; format: functional, organism-based; how it was run: as §2
Staphylococcus aureus [12] = test: Increase in PSMalpha levels in Staphylococcus aureus Sanger 252 at subinhibitory concentrations after 24 hrs by RP-HPLC/ESI- MS; format: functional, organism-based; how it was run: as §3

Structure (SMILES) | Activity [1] | Activity [2] | MIC (Staphylococcus aureus [3]) | MIC (Staphylococcus aureus [4]) | Activity (Staphylococcus aureus [5]) | Activity (Staphylococcus aureus [6]) | Activity (Staphylococcus aureus [7]) | Activity (Staphylococcus aureus [8]) | Activity (Staphylococcus aureus [9]) | Activity (Staphylococcus aureus [10]) | Activity (Staphylococcus aureus [11]) | Activity (Staphylococcus aureus [12])
CN(C)[C@@H]1C(O)=C(C(N)=O)C(=O)[C@@]2(O)C(O)=C3C(=O)c4c(O)cccc4[C@@](C)(O)[C@H]3C[C@@H]12 [TETRACYCLINE] | Active | Active | 1 µg/mL (≈ 2.25 µM) | 1 µg/mL (≈ 2.25 µM) | Active | inactive | inactive | Active | Active |  |  | 
CN[C@H](CC(C)C)C(=O)N[C@H]1C(=O)N[C@@H](CC(N)=O)C(=O)N[C@H]2C(=O)N[C@H]3C(=O)N[C@H](C(=O)N[C@H](C(=O)O)c4cc(O)cc(O)c4-c4cc3ccc4O)[C@H](O)c3ccc(c(Cl)c3)Oc3cc2cc(c3O[C@@H]2O[C@H](CO)[C@@H](O)[C@H](O)[C@H]2O[C@H]2C[C@](C)(N)[C@H](O)[C@H](C)O2)Oc2ccc(cc2Cl)[C@H]1O |  |  |  |  |  | inactive | inactive | Active | Active |  |  | 
O=C(O)c1cn(C2CC2)c2cc(N3CCNCC3)c(F)cc2c1=O [CIPROFLOXACIN] |  |  | 2 µg/mL (≈ 6.04 µM) | > 16 µg/mL |  | inactive | inactive | Active | Active |  |  | 
Cc1cc(NS(=O)(=O)c2ccc(N)cc2)no1 [SULFAMETHOXAZOLE] |  |  | 4.75 µg/mL (≈ 18.8 µM) | 4.75 µg/mL (≈ 18.8 µM) |  |  |  |  |  |  |  | 
C/C(=C\C(=O)OCCCCCCCCC(=O)O)C[C@@H]1OC[C@H](C[C@@H]2O[C@H]2[C@@H](C)[C@H](C)O)[C@@H](O)[C@H]1O [MUPIROCIN] |  |  | 0.12 µg/mL (≈ 0.24 µM) | 0.25 µg/mL (≈ 0.499 µM) |  | Active | inactive | Active | Active | inactive | Active | 
CC[C@H]1OC(=O)[C@H](C)[C@@H](O[C@H]2C[C@@](C)(OC)[C@@H](O)[C@H](C)O2)[C@H](C)[C@@H](O[C@@H]2O[C@H](C)C[C@H](N(C)C)[C@H]2O)[C@](C)(O)C[C@@H](C)C(=O)[C@H](C)[C@@H](O)[C@]1(C)O [ERYTHROMYCIN] |  |  | > 8 µg/mL | > 8 µg/mL | Active | inactive | inactive | Active | Active |  |  | 
Cc1onc(-c2ccccc2)c1C(=O)N[C@@H]1C(=O)N2[C@@H]1SC(C)(C)[C@@H]2C(=O)O [OXACILLIN] | inactive | inactive | > 16 µg/mL | > 16 µg/mL |  | inactive | Active | Active | Active | Active |  | inactive
CC(=O)NC[C@H]1CN(c2ccc(N3CCOCC3)c(F)c2)C(=O)O1 [LINEZOLID] |  |  |  | 1 µg/mL (≈ 2.96 µM) | Active | inactive | inactive | Active | Active |  |  | 
CO[C@H]1/C=C/O[C@@]2(C)Oc3c(C)c(O)c4c(O)c(c(/C=N/N5CCN(C)CC5)c(O)c4c3C2=O)NC(=O)/C(C)=C\C=C\[C@H](C)[C@H](O)[C@@H](C)[C@@H](O)[C@@H](C)[C@H](OC(C)=O)[C@@H]1C [RIFAMPIN] |  |  | 0.004 µg/mL (≈ 0.00486 µM) | 0.004 µg/mL (≈ 0.00486 µM) |  | inactive | inactive | Active | Active |  |  | 
CCC[C@@H]1C[C@@H](C(=O)N[C@@H]([C@H]2O[C@H](SC)[C@H](O)[C@@H](O)[C@H]2O)[C@H](C)Cl)N(C)C1 [CLINDAMYCIN] | Active | Active | 0.12 µg/mL (≈ 0.282 µM) | > 4 µg/mL | Active | inactive | inactive | Active | Active |  |  | 
COc1cc(Cc2cnc(N)nc2N)cc(OC)c1OC [TRIMETHOPRIM] |  |  | 0.25 µg/mL (≈ 0.861 µM) | 0.25 µg/mL (≈ 0.861 µM) |  |  |  |  |  |  |  | 
